# Reference: ChEMBL document CHEMBL1122960, “Acyclic analogues of 2'-deoxynucleosides related to 9-[(1,3-dihydroxy-2-propoxy)methyl]guanine as potential antiviral agents” (1985)
# pIC50: −log10 of the molar value.
# Legend:
# Type in all cases: functional
# [1] = system: Vero; test: Antiviral activity was determined in plaque reduction assay in vero cells against HSV-1 F strain; settings: Chlorocebus sabaeus, read-out: ID50 (the source's name)
# In short: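 Vero cells were infected with HSV-1 (F strain) and then treated with the nucleoside analogue. ID50 is the dose giving a 50% reduction in plaque number relative to untreated controls.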
# [2] = system: Mus musculus; test: Effect of oral treatment on HSV-2 encephalitis infection in mice and survivors/total was reported at a dose 5 mg/kg; 8/20
# In short: (§1)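 Female Swiss-Webster mice, about 20 g, were infected intraperitoneally with 5 × 10⁴ PFU HSV-2 (strain G), roughly ten LD50. Drug was given orally once daily for 4 days, beginning 24 h after infection, with a placebo group included. Read-outs were survivors/total and mean survival time in days.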
# [3] = system: Mus musculus; test: Effect of oral treatment on HSV-2 encephalitis infection in mice and mean survival time was reported at a dose 5 mg/kg; in short: as §1
# [4] = system: Mus musculus; test: Effect of oral treatment on HSV-2 encephalitis infection in mice and survivors/total was reported at a dose 20 mg/kg; 8/20; in short: as §1
# [5] = system: Mus musculus; test: Effect of oral treatment on HSV-2 encephalitis infection in mice and mean survival time was reported at a dose 10 mg/kg; in short: as §1
# [6] = system: Mus musculus; test: Effect of oral treatment on HSV-2 encephalitis infection in mice and mean survival time was reported at a dose 20 mg/kg; in short: as §1
# [7] = system: Mus musculus; test: Effect of oral treatment on HSV-2 encephalitis infection in mice and survivors/total was reported at a dose 10 mg/kg; 5/20; in short: as §1
# [8] = system: Mus musculus; test: Effect of oral treatment on HSV-2 encephalitis infection in mice and survivors/total was reported at a dose 40 mg/kg; 7/20; in short: as §1
# [9] = system: Mus musculus; test: Effect of oral treatment on HSV-2 encephalitis infection in mice and mean survival time was reported at a dose 40 mg/kg; in short: as §1
# [10] = system: Mus musculus; test: Effect of oral treatment on HSV-2 encephalitis infection in mice and survivors/total was reported at a dose 10 mg/kg; 4/20; in short: as §1
# [11] = system: Mus musculus; test: Effect of oral treatment on HSV-2 encephalitis infection in mice and survivors/total was reported at a dose 20 mg/kg; 5/20; in short: as §1
compound,measurement,setting,value
O=c1[nH]c(=O)n(COC(CO)CO)cc1F,pIC50,[1],< 4.00
Nc1ncnc2c1ncn2COC(CO)CO,pIC50,[1],< 4.00
Nc1nc(=O)n(COC(CO)CO)cc1F,pIC50,[1],< 4.00
Nc1nc(=O)ccn1COC(CO)CO,pIC50,[1],< 4.00
Nc1nc(S)c2ncn(COC(CO)CO)c2n1,pIC50,[1],5.05
O=c1[nH]c(=O)n(COC(CO)CO)cc1Br,pIC50,[1],< 4.00
Nc1ccn(COC(CO)CO)c(=O)n1,pIC50,[1],< 4.00
Nc1ncc2ncn(COC(CO)CO)c2n1,pIC50,[1],4.80
O=c1ccn(COC(CO)CO)c(=O)[nH]1,pIC50,[1],< 4.00
Nc1nc2c(ncn2COCCO)c(=O)[nH]1 [ACYCLOVIR],pIC50,[1],6.30
Cc1cn(COC(CO)CO)c(=O)[nH]c1=O,pIC50,[1],< 4.00
Nc1nc2c(ncn2COC(CO)CO)c(=O)[nH]1 [GANCICLOVIR],Survival,[2],8
same,Survival time,[3],9.9 days
same,pIC50,[1],6.70
same,Survival,[4],8
same,Survival time,[5],10.9 days
same,Survival time,[6],13.8 days
same,Survival,[7],5
Nc1nc(N)c2ncn(COC(CO)CO)c2n1,pIC50,[1],5.48
same,Survival,[8],7
same,Survival time,[9],11.5 days
same,Survival,[10],4
same,Survival,[11],5
same,Survival time,[5],10.8 days
same,Survival time,[6],10.9 days
